This note sets out measurements from ChEMBL document CHEMBL4610063, “Mangiferin: A promising natural xanthone from Mangifera indica for the control of acyclovir - resistant herpes simplex virus 1 infection” (Bioorg Med Chem, 2020).

Type in all cases: functional, organism-based
Assay [1] concerns Human alphaherpesvirus 1. In words: Antiviral activity against ACV-sensitive Herpes simplex virus 1 KOS infected in male Balb/c mouse assessed as reduction in ulcerated lesion at 50 mg/g applied topically as cream formulation 5 times a day at 3 hrs interval for 10 days measured on day 2 post infection. As to conditions: strain KOS. A digest of the protocol:
(§1)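 Balb/c mice (5 weeks, 22–27 g; six per group, sexes tested separately) had the right mid-flank depilated under i.p. anaesthesia and needle-scarified 24 h later. They were inoculated with 70 μL HSV-1 KOS (10^5 PFU/mL). From 4 h post-infection, O/W emulsion with 0.7% w/w mangiferin or ACV cream (50 mg/g) was applied topically 5 times daily for 10 days. Lesions were scored daily.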

Assay [2] concerns Human alphaherpesvirus 1. In words: Antiviral activity against ACV-resistant Herpes simplex virus 1 AR-29 infected in male Balb/c mouse assessed as reduction in ulcerated lesion at 50 mg/g applied topically as cream formulation 5 times a day at 3 hrs interval for 10 days measured on day 5 post infection. A digest of the protocol:
(§2)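 Balb/c mice, 5 weeks old, six per group. Right mid-flank depilated under i.p. anaesthesia, needle-scarified 24 h later and inoculated with 70 μL HSV-1 AR-29 (10^5 PFU/mL). Topical 0.7% w/w O/W emulsion or ACV cream (50 mg/g) starts 4 h post-infection, 5 times daily for 10 days. Lesions are scored daily.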

The subject of assay [3] is Human alphaherpesvirus 1. In words: Antiviral activity against ACV-resistant Herpes simplex virus 1 AR-29 infected in male Balb/c mouse assessed as reduction in zosteriform lesion at 50 mg/g applied topically as cream formulation 5 times a day at 3 hrs interval for 10 days measured on day 5 post infection. In outline: as §2
Assay [4] concerns Human alphaherpesvirus 1. In words: Antiviral activity against ACV-resistant Herpes simplex virus 1 AR-29 infected in female Balb/c mouse assessed as reduction in skin lesion at 50 mg/g applied topically as cream formulation 5 times a day at 3 hrs interval for 10 days. In outline:
as §2

Assay [5] concerns Human alphaherpesvirus 1. The experiment in a line: Antiviral activity against ACV-sensitive Herpes simplex virus 1 KOS infected in male Balb/c mouse assessed as reduction in ulcerated lesion at 50 mg/g applied topically as cream formulation 5 times a day at 3 hrs interval for 10 days measured on day 7 post infection. As to conditions: strain KOS. In outline: as §1
Assay [6] has as its system Human alphaherpesvirus 1. In words: Antiviral activity against ACV-sensitive Herpes simplex virus 1 KOS infected in female Balb/c mouse assessed as reduction in ulcerated lesion at 50 mg/g applied topically as cream formulation 5 times a day at 3 hrs interval for 10 days measured on day 3 to day 5 post infection. As to conditions: strain KOS. In outline:
as §1

Assay [7] relates to Human alphaherpesvirus 1. In words: Antiviral activity against ACV-resistant Herpes simplex virus 1 AR-29 infected in female Balb/c mouse assessed as reduction in zosteriform lesion at 50 mg/g applied topically as cream formulation 5 times a day at 3 hrs interval for 10 days measured on day 7 post infection. In outline:
as §2

Calls of active or inactive are those of the source. The calls are words filed in the database; no cut-off is given here.

On to `Nc1nc2c(ncn2COCCO)c(=O)[nH]1`, for which the outcome in the assay with Human alphaherpesvirus 1 [1], with Human alphaherpesvirus 1 [2], in the assay on Human alphaherpesvirus 1 [3], with Human alphaherpesvirus 1 [4] and in the assay with Human alphaherpesvirus 1 [6] was inactive. Besides, the result with Human alphaherpesvirus 1 [5] and in the assay on Human alphaherpesvirus 1 [7] was Active.
